In ChEMBL document CHEMBL1133091, “Syntheses and structure-activity relationships of 5,6,7, 8-tetrahydro-5,5,8,8-tetramethyl-2-quinoxaline derivatives with retinoic acid receptor alpha agonistic activity” (J Med Chem, 2000):

Experiments:
[1] = molecular target: T1, Retinoic acid receptor gamma (Homo sapiens) (UniProt P13631); experiment: Transcriptional activation in COS-1 cells expressing Retinoic Acid Receptor gamma (RAR gamma); type: functional, cell-based
T1 sequence (whole entry): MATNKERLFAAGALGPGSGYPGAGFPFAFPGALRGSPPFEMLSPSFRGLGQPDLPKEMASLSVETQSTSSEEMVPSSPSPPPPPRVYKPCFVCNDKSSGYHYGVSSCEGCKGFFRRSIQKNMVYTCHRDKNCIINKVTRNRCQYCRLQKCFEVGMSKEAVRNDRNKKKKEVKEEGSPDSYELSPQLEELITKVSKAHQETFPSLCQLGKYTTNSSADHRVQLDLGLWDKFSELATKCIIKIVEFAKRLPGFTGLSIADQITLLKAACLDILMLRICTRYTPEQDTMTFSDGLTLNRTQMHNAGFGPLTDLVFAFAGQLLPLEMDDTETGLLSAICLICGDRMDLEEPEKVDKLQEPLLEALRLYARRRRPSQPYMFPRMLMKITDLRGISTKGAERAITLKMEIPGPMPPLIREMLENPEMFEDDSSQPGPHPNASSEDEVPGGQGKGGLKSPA
How it was run: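 Receptor and reporter vectors were lipofected into COS-1 cells for 4 h, then cultured 20 h in DMEM/10% FBS. Cells were reseeded at 3 × 10⁴ per well. After 6 h, compound was added in log dilutions from 1.0 × 10^-10 to 3.0 × 10^-6 M in duplicate. Supernatant PLAP activity was read after 48 h. EC30 was normalised to ATRA EC30 (mean ± SEM).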

[2] = molecular target: T2, Retinoic acid receptor beta (Homo sapiens) (UniProt P10826); experiment: Transcriptional activation in COS-1 cells expressing Retinoic Acid Receptor beta (RAR beta); type: functional, cell-based
T2 sequence (whole entry): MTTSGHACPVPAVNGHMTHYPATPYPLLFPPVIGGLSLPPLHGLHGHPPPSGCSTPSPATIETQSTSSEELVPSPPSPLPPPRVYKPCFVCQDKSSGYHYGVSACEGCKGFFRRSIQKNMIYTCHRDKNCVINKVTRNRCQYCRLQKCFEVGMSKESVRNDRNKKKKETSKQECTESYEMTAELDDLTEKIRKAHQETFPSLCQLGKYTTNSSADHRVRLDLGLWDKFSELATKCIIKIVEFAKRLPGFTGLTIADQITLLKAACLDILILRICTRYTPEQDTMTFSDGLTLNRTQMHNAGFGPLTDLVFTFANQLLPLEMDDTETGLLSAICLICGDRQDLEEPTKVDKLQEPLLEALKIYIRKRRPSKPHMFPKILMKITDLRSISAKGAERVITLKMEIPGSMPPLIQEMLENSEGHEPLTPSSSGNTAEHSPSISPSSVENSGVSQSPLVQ
How it was run: (§1)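 Receptor and reporter vectors were lipofected into COS-1 cells. After 4 h the medium was changed to DMEM/10% FBS for 20 h. Cells were reseeded at 3 × 10⁴/well and compounds added 6 h later, in log dilutions from 3.0 × 10^-6 to 1.0 × 10^-10 M in duplicate. Supernatant PLAP activity was read after 48 h. EC30 (30% of maximal response) was normalized to ATRA.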

[3] = molecular target: T3, Retinoic acid receptor alpha (Homo sapiens) (UniProt P10276); experiment: Transcriptional activation of Retinoic Acid Receptor alpha (RAR alpha); type: functional; how it was run: as §1
T3 sequence (whole entry): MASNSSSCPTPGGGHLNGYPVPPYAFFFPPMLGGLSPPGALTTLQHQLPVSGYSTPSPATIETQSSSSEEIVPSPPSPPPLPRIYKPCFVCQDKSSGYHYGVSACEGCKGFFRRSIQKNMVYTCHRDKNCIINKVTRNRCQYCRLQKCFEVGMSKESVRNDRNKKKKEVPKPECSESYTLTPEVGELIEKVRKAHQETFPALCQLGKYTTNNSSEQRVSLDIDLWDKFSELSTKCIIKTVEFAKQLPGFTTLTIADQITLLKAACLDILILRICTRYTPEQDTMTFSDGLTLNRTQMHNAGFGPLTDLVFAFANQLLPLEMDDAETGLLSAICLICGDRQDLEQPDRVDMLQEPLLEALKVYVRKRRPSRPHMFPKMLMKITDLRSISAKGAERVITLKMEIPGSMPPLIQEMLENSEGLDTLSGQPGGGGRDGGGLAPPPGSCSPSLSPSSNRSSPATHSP

[4] = molecular target: T4, Retinoic acid receptor alpha (Homo sapiens, UniProt P10276); experiment: Binding affinity for Retinoic Acid Receptor alpha (RAR alpha).
T4 sequence (P10276 whole entry): T3 sequence (whole entry)
How it was run: (§2)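 Competitive binding to individual RAR isoforms with [3H]ATRA as radioligand. IC50 for each receptor divided by the ATRA IC50 and reported as relative IC50 (mean ± SEM). nd means relative IC50 > 1000.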

[5] = molecular target: T2, Retinoic acid receptor beta (Homo sapiens); experiment: Transcriptional activation of Retinoic Acid Receptor beta (RAR beta); type: functional; how it was run: as §1
[6] = molecular target: T5, Retinoic acid receptor beta (Homo sapiens, UniProt P10826); experiment: Binding affinity for Retinoic Acid Receptor beta (RAR beta)
T5 sequence (P10826 whole entry): T2 sequence (whole entry)
How it was run: (§3)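 Competitive binding to each RAR isoform using [³H]ATRA as radioligand. IC50 for each receptor was divided by the ATRA IC50 on the same receptor to give relative IC50 (mean ± SEM). Values were labelled not detectable when relative IC50 > 1000.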

[7] = molecular target: T3, Retinoic acid receptor alpha (Homo sapiens); details: HL-60
[8] = molecular target: T1, Retinoic acid receptor gamma (Homo sapiens); experiment: (§4) Transcriptional activation of Retinoic Acid Receptor gamma (RAR gamma); type: functional; how it was run: as §1
[9] = molecular target: T4, Retinoic acid receptor alpha; experiment: (§5) Binding affinity for Retinoic Acid Receptor alpha (RAR alpha); how it was run: as §2
[10] = molecular target: T6, Retinoic acid receptor gamma (Homo sapiens, UniProt P13631); experiment: Binding affinity for Retinoic Acid Receptor gamma (RAR gamma); how it was run: as §2
T6 sequence (P13631 whole entry): T1 sequence (whole entry)

[11] = molecular target: T4, Retinoic acid receptor alpha; experiment: as §5; remark: listed apart in the source
[12] = molecular target: T3, Retinoic acid receptor alpha (Homo sapiens); details: COS-1
[13] = molecular target: T6, Retinoic acid receptor gamma; experiment: Binding affinity for Retinoic acid receptor gamma; how it was run: as §3
[14] = molecular target: T3, Retinoic acid receptor alpha (Homo sapiens); experiment: Induction of HL-60 cell differentiation at Retinoic Acid Receptor alpha (RAR alpha); type: functional, cell-based
How it was run: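 HL60 cells (1 × 10⁵ in 1 mL RPMI1640) were exposed to compounds for 5 days, in log dilutions from 1.0 × 10^-5 to 1.0 × 10^-12 M in duplicate. Differentiation was read as cell-surface CD11b expression by FACS. Values are averages of at least two experiments.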

[15] = molecular target: T1, Retinoic acid receptor gamma (Homo sapiens); experiment: as §4; how it was run: as §1
[16] = molecular target: T3, Retinoic acid receptor alpha (Homo sapiens); experiment: Transcriptional activation in COS-1 cells expressing Retinoic Acid Receptor alpha (RAR alpha); type: functional, cell-based; how it was run: as §1

Structure (SMILES) | EC30 [3] | EC30 [5] | IC50 [6] | ED30 [7] | EC30 [8] | IC50 [9] | IC50 [10] | also measured
CC1(C)CCC(C)(C)c2cc(NC(=O)c3ccc(C(=O)O)cc3)ccc21 |  |  |  |  |  |  |  | EC30 [1]: 150 nM; EC30 [2]: 48 nM
CC1(C)CCC(C)(C)c2nc(C(=O)Nc3ccc(C(=O)O)cc3)cnc21 | 0.15 nM | 0.4 nM | 140 nM | 0.87 nM | 1.6 nM |  |  | IC50 [4]: 40 nM
CC1(C)CCC(C)(C)c2nc(-c3ccc(-c4ccc(C(=O)O)cc4)s3)cnc21 | 15 nM | 0.73 nM | 36 nM | 40 nM | 2.1 nM | 130 nM | 17 nM | 
CC1(C)CCC(C)(C)c2cc(C(=O)Nc3ccc(C(=O)O)cc3)ccc21 |  |  |  |  |  |  |  | EC30 [1]: 33 nM; EC30 [2]: 12 nM
CC1(C)CCC(C)(C)c2cc(-c3ccc(-c4ccc(C(=O)O)cc4)[nH]3)ccc21 |  |  | 100 nM | 0.54 nM |  |  |  | IC50 [11]: 0.45 nM; EC30 [12]: 0.34 nM; IC50 [13]: 21 nM; EC30 [1]: 3.5 nM; EC30 [2]: 3.9 nM
Cn1c(-c2ccc(C(=O)O)cc2)ccc1-c1cnc2c(n1)C(C)(C)CCC2(C)C | 38 nM | 14 nM |  |  |  |  |  | ED30 [14]: 240 nM; EC30 [15]: 120 nM
CC1(C)CCC(C)(C)c2nc(-c3csc(-c4ccc(C(=O)O)cc4)n3)cnc21 | 5.2 nM | 0.39 nM | 21 nM | 11 nM | 0.34 nM | 83 nM | 3.6 nM | 
CC1(C)CCC(C)(C)c2nc(-c3cc(-c4ccc(C(=O)O)cc4)co3)cnc21 | 0.35 nM | 0.18 nM | 2.5 nM | 0.21 nM | 0.76 nM | 19 nM | 27 nM | 

Continued, in another order:

EC30 [3] | EC30 [5] | IC50 [6] | ED30 [7] | EC30 [8] | IC50 [9] | IC50 [10] | Structure (SMILES) | also measured
1.8 nM | 0.38 nM | 39 nM | 2.1 nM | 1.5 nM | 32 nM | 4.6 nM | CC1(C)CCC(C)(C)c2nc(-c3ccc(-c4ccc(C(=O)O)cc4)o3)cnc21 | 
0.87 nM | 0.5 nM | 4.5 nM | 9.5 nM | 0.72 nM | 2.4 nM | 2 nM | CC1(C)CCC(C)(C)c2nc(-c3cc(-c4ccc(C(=O)O)cc4)cs3)cnc21 | 
1.7 nM | 0.85 nM | 290 nM | 2.1 nM | 3.9 nM |  |  | CC1(C)CCC(C)(C)c2nc(-c3cc(-c4ccc(C(=O)O)cc4)[nH]n3)cnc21 | 
80 nM | 40 nM |  |  |  |  |  | CC1(C)CCC(C)(C)c2nc(-c3c[nH]c(-c4ccc(C(=O)O)cc4)n3)cnc21 | ED30 [14]: 20 nM; EC30 [15]: 39 nM
11 nM | 4.5 nM |  | 140 nM | 1.6 nM |  | 150 nM | CC1(C)CCC(C)(C)c2nc(-c3cc(-c4ccc(C(=O)O)cc4)c[nH]3)cnc21 | 
 |  | 230 nM | 0.11 nM |  | 2.2 nM |  | CC1(C)CCC(C)(C)c2nc(-c3ccc(-c4ccc(C(=O)O)cc4)[nH]3)cnc21 | EC30 [16]: 0.32 nM; IC50 [13]: 310 nM; EC30 [1]: 20 nM; EC30 [2]: 2.5 nM
